According to paper PMC5856940 (Saudi Pharmaceutical Journal : SPJ, 2018):

Key:
[1] = test system: HEK293T cells; test: Cytotoxicity screening of AHAMCs, trypan blue exclusion assay; format: cell-based, Human; details: 25 mM, 24 h
Method in brief: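 HEK293T cells were grown in DMEM with 10% FBS, 1mM pyruvate and antibiotics/antifungal at 37 °C and 5% CO2. Cells were seeded at 1 × 10^6 per well, grown 24 h, then given fresh medium. Test compound (100 mM DMSO stock, diluted in DMSO then dH2O) was added at 25 mM for 24 h. Cells were trypsinised (0.5%) and live/dead cells counted by trypan blue on a Bürker hemocytometer under bright field.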

[2] = test system: HEK293T cells; test: Dose-dependent response; format: cell-based, Human; details: 24 h; for IC50: cell death, trypan blue, 6.25-100 mM; for cytotoxicity at higher concentrations: 50 and 100 mM
Method in brief: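 HEK293T cells were seeded at 1 × 10^6 per well and grown 24 h. Medium was replaced with medium holding test compound at 6.25, 12.5, 25, 50 or 100 mM for 24 h. Read-out was trypan blue exclusion, with % cell death = dead/total cells × 100. IC50 was taken from a fitted concentration–effect curve. Three technical and biological repeats were done.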

[3] = test system: HEK293T cells; test: Externalized phosphatidylserine, Annexin-V staining; format: cell-based, Human
Method in brief: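 HEK293T cells were exposed to test compound for 24 or 48 h, trypsinised, washed three times in DPBS and resuspended in annexin-binding buffer. Alexa Fluor 350 Annexin-V conjugate was added for 15 min at 37 °C, and cells were washed in binding buffer. Imaging was by confocal microscopy (ex 346, em 442 nm). About 100 cells were analysed per sample, with three technical and biological repeats.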

[4] = test system: HEK293T cells; test: Differentiation of apoptosis and necrosis by PI staining; format: cell-based, Human; details: for cell death compared to the other compounds: IC50, 24 and 48 h
Method in brief: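 HEK293T cells (1 × 10^6 per well) were grown 24 h, then resuspended in medium with test compound at one fixed concentration for 24 or 48 h. Cells were washed three times in DPBS, trypsinised, washed again, and stained 5 min with 1 mg/mL PI in 2× SSC. Nuclei were imaged by confocal microscopy (ex 535, em 617 nm) and scored as apoptotic or necrotic. About 100 cells were counted per sample, with three technical and biological repeats.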

[5] = test system: U-87 MG cells; test: Cytotoxicity in glioma cells, trypan blue assay; format: cell-based, Human; details: 100 µM, 24 h
Method in brief: (§1)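 U-87 MG cells were grown in MEM with L-glutamine, and 1321N1 cells in DMEM with L-glutamine plus 2 mM sodium pyruvate. Both media had 10% FBS, penicillin/streptomycin and amphotericin B, at 37 °C and 5% CO2. Cells were seeded at 1 × 10^5 per well, grown 48 h, then exposed 24 h to 100 µM test compound, 0.1% DMSO or 100 µM temozolomide. Cells were trypsinised and scored by trypan blue. Biological and technical repeats were run.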

[6] = test system: 1321N1 cells; test: Cytotoxicity in glioma cells, trypan blue assay; format: cell-based, Human; details: 1321N1, 100 µM, 24 h
Method in brief: as §1

[7] = test system: Syrian Hamster Embryo (SHE) cells; details: 60 µM ref Hahnel et al., 1999; cited from earlier work

5-(2-(2-hydroxy-4-nitrophenyl)hydrazono)pyrimidine-2,4,6(1H,3H,5H)-trione [Compound 7]
cytotoxicity [1]: ≤ 30%

(E)-3-(2-(1-ethoxy-1,3-dioxobutan-2-ylidene)hydrazinyl)-2-hydroxy-5-nitrobenzenesulfonic acid [Compound 1]
cytotoxicity [1]: ≤ 30%

5-chloro-2-hydroxy-3-(2-(2,4,6-trioxo-tetrahydropyrimidin-5(6H)-ylidene)hydrazinyl)benzenesulfonic acid [Compound 4]
cytotoxicity [1]: ≤ 30%

5-chloro-3-(2-(4,4-dimethyl-2,6-dioxocyclohexylidene)hydrazinyl)-2-hydroxybenzenesulfonic acid [Compound 8]
cytotoxicity [1]: 45% | cell death [2]: ~80% | IC50 [2]: 75.5 ± 2.3 mM | level of apoptosis (Annexin-V) ([3]; 48 h): lower level of apoptosis | apoptosis/necrosis response compared with compound 5 ([4]; IC50, 48 h): lower response

5-(2-(4,4-dimethyl-2,6-dioxocyclohexylidene)hydrazinyl)-4-hydroxybenzene-1,3-disulfonic acid [Compound 9]
cytotoxicity [1]: 42% | cytotoxicity at higher concentrations [2]: did not elicit significant cytotoxicity | cell death compared to the other compounds [4]: less cell death

(Z)-5-chloro-2-hydroxy-3-(2-(4,4,4-trifluoro-1,3-dioxo-1-(thiophen-2-yl)butan-2-ylidene)hydrazinyl)benzenesulfonic acid [Compound 3]
cytotoxicity [1]: ≤ 30%

4-hydroxy-5-(2-(2,4,6-trioxo-tetrahydro-pyrimidin-5(6H) ylidene)hydrazinyl)benzene-1,3-disulfonic acid [Compound 6]
cytotoxicity [1]: 36% | cytotoxicity at higher concentrations [2]: did not elicit significant cytotoxicity | IC50 [2]: 77.08 ± 0.5 mM | cell death compared to the other compounds [4]: less cell death

5-(2-(2,4-dioxopentan-3-ylidene)hydrazinyl)-2,3-dihydrophthalazine-1,4-dione [Compound 13]
cytotoxicity [1]: ≤ 30%

5-(2-(2-hydroxyphenyl) hydrazono)pyrimidine-2,4,6(1H,3H,5H)-trione [Compound 5]
cytotoxicity [1]: 46% | cell death [2]: ~80% | IC50 [2]: 50.9 ± 2.5 mM | lower inhibitory effect compared to temozolomide [5]: 10% | mortality [5]: 10% | higher inhibitory effect compared to temozolomide [6]: 10% | mortality [6]: 20% | apoptotic effect (Annexin-V) ([3]; 24 h and 48 h): more apoptotic effect compared to the other compounds | apoptosis ([4]; IC50 of compound, 24 h): about 40% | necrosis ([4]; IC50 of compound, 24 h): about 20% | apoptosis ([4]; IC50 of compound, 48 h): ≈ 60% | cell death ([4]; IC50 of compound, 48 h): ~80% | necrosis ([4]; IC50 of compound, 48 h): about 20%

2-(2-(2-hydroxy-4-nitrophenyl)hydrazono)-2H-indene-1,3-dione [Compound 2]
cytotoxicity [1]: ≤ 30%

C[C@@H]1Cc2c(Cl)cc(C(=O)N[C@@H](Cc3ccccc3)C(=O)O)c(O)c2C(=O)O1 [Ochratoxin A]
intracellular calcium increase compared to untreated cells [7]: 45%

2-(2-(2,4-dioxopentan-3-ylidene)hydrazinyl)phenylarsonic acid [Compound 12]
cytotoxicity [1]: ≤ 30%
